This is an account of results in ChEMBL document CHEMBL1151937, “Synthesis and evaluation of an acyl-chain unsaturated analog of the Th2 biasing, immunostimulatory glycolipid, OCH” (Bioorg Med Chem Lett, 2009).

Activity calls are given as the source filed them. The rule behind the calls is not given here.

Type in all cases: functional, cell-based
The subject of assay [1] is Splenocyte. The assay can be described thus: Stimulation of mouse splenocyte proliferation by [3H]thymidine after 48 hrs by incorporation assay. Put shortly:
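Mouse splenocytes exposed to lipid at varying concentrations; proliferation read out as tritiated thymidine incorporation. Values are means of duplicate wells.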

A further assay deals with iNKT. The assay can be described thus: Stimulation of human iNKT cell proliferation.
The test system of assay [2] is Splenocyte. The assay can be described thus: Stimulation of IFN-gamma production in C57BL/6 mouse splenocytes after 48 hrs by ELISA. Put shortly:
(§1)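 C57BL/6 mouse splenocytes cultured 48 h with lipid over a range of concentrations; IL-4 and IFNγ measured in culture supernatants by standard sandwich ELISA. Values are means of duplicate wells.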

The subject of assay [3] is Splenocyte. The experiment in a line: Stimulation of IL4 production in C57BL/6 mouse splenocytes after 48 hrs by ELISA. The essentials: as §1
Background: In an ELISA, binding on a coated surface is turned into a signal by an enzyme label.

Regarding `CCCCCCCCCCCCCCCCCCCCCCCC(=O)N[C@@H](CO[C@H]1O[C@H](CO)[C@H](O)[C@H](O)[C@H]1O)[C@H](O)[C@H](O)CCCCC`, the outcome in the assay on Splenocyte [1] and in the assay on iNKT was Active.
With `CCCCC/C=C\C/C=C\CCCCCCCCCC(=O)N[C@@H](CO[C@H]1O[C@H](CO)[C@H](O)[C@H](O)[C@H]1O)[C@H](O)CCCCCC`, the result in the assay with Splenocyte [1], in the assay with Splenocyte [2] and in the assay on Splenocyte [3] was Active. Besides, in the assay with iNKT, the result was inactive.
For the compound `CCCCC/C=C\C/C=C\CCCCCCCCCC(=O)N[C@@H](CO[C@H]1O[C@H](CO)[C@H](O)[C@H](O)[C@H]1O)[C@H](O)[C@H](O)CCCCCCCCCCCCCC`, the outcome in the assay on Splenocyte [1] and in the assay with iNKT was Active.
On to `CCCCCCCCCCCCCCCCCCCC(=O)N[C@@H](CO[C@H]1O[C@H](CO)[C@H](O)[C@H](O)[C@H]1O)[C@H](O)[C@H](O)CCCCC`, for which the result in the assay with Splenocyte [1] was Active. Further, the outcome in the assay with Splenocyte [2], with Splenocyte [3] and with iNKT was inactive.
As to `CCCCCCCCCCCCCCCCCCCC(=O)N[C@@H](CO[C@H]1O[C@H](CO)[C@H](O)[C@H](O)[C@H]1O)[C@H](O)CCCCCC`, in the assay on Splenocyte [1], the outcome was Active. Moreover, the result with Splenocyte [2], in the assay with Splenocyte [3] and with iNKT was inactive.
